# pKi: −log10 of the molar value.
# How the values were obtained:
# [1] = molecular target: Histamine H3 receptor (Homo sapiens, UniProt Q9Y5N1); assay: Displacement of [3H]N-alpha-methylhistamine from human cloned histamine H3 receptor expressed in C6 cells; assay type: cell-based
# In short: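 Radioligand displacement with [3H]N-α-methylhistamine on membranes from C6 cells carrying cloned human H3R. Ki derived from pKi.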
# [2] = molecular target: Histamine H3 receptor (Rattus norvegicus, UniProt Q9QYN8); assay: Displacement of [3H]N-alpha-methylhistamine from histamine H3 receptor in rat cortical membranes; assay type: cell membranes, Membrane
# Chain of Histamine H3 receptor (Rattus norvegicus, UniProt Q9QYN8) (Q9QYN8 whole entry): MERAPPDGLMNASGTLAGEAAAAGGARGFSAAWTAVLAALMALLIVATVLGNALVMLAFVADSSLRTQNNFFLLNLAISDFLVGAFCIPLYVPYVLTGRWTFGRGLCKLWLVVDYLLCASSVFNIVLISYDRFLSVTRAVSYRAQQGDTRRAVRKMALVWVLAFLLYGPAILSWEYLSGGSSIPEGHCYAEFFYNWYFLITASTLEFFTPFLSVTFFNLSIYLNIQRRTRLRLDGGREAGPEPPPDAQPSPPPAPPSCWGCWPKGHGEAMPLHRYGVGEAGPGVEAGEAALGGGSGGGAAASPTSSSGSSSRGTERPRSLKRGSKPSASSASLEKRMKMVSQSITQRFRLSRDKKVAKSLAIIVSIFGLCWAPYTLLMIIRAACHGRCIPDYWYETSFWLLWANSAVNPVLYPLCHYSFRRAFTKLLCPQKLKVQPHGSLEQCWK
# In short: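 Competitive binding on rat cerebral cortex membranes, displacing the radioligand [3H]N-α-methylhistamine. Ki obtained from pKi. At least 3 independent pKi determinations per compound.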
# [3] = Half life in rat at 1 mg/kg, po; assay type: ADME, organism-based; design: dose 1 mg/kg, route oral; conditions: in vivo
# [4] = Oral bioavailability in rat at 1 mg/kg; assay type: ADME, organism-based; conditions: in vivo
# [5] = AUC (0 to infinity) in rat at 1 mg/kg, po; assay type: ADME, organism-based; design: time infinity, dose 1 mg/kg, route oral; conditions: plasma
# [6] = Ratio of drug level in brain to plasma in rat at 5 mg/kg, iv; assay type: ADME, organism-based; design: dose 5 mg/kg, route intravenous
# In short: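 Rats given 5 mg/kg intravenously; brain and plasma drug concentrations measured one hour after dosing and expressed as a brain-to-plasma ratio.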
# [7] = AUC (0 to infinity) in rat at 1 mg/kg, iv; assay type: ADME, organism-based; design: time infinity, dose 1 mg/kg, route intravenous; conditions: plasma
# [8] = Cmax in rat at 1 mg/kg, po; assay type: ADME, organism-based; design: dose 1 mg/kg, route oral; conditions: in vivo
# [9] = Half life in rat at 1 mg/kg, iv; assay type: ADME, organism-based; design: dose 1 mg/kg, route intravenous; conditions: in vivo
# [10] = Volume of distribution in rat at terminal phase at 1 mg/kg, iv; assay type: ADME, organism-based; design: dose 1 mg/kg, route intravenous; conditions: in vivo, read-out: Vbeta
# Chain of Histamine H3 receptor (Homo sapiens, UniProt Q9Y5N1) (Q9Y5N1 whole entry): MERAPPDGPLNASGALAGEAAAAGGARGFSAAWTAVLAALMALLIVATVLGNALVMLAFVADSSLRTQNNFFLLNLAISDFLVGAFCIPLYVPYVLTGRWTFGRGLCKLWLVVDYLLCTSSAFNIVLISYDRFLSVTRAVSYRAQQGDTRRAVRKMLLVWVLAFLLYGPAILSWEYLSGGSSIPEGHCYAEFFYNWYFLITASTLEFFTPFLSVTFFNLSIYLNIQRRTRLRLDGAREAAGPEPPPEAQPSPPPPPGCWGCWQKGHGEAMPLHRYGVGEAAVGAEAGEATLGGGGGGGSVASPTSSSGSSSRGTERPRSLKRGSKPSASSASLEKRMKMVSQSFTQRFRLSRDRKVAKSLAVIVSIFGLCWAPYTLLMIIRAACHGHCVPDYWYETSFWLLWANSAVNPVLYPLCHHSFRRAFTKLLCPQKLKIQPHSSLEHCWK
pKi [1],pKi [2],SMILES,other results
8.06,6.85,C[C@@H]1CCCCN1CCc1ccc2cc(-c3ccc(C#N)cc3)ccc2c1,–
8.58,7.34,CN(C)CCc1ccc2cc(-c3ccc(C#N)cc3)ccc2c1,–
9.08,7.90,CCN(CC)CCc1ccc2cc(-c3ccc(C#N)cc3)ccc2c1,–
8.48,7.18,N#Cc1ccc(-c2ccc3cc(CCN4CC=CC4)ccc3c2)cc1,–
8.06,7.47,CC[C@@H]1CCCN1CCc1ccc2cc(-c3ccc(C#N)cc3)ccc2c1,–
7.98,6.34,CN(CCO)CCc1ccc2cc(-c3ccc(C#N)cc3)ccc2c1,–
9.92,8.46,C[C@H]1CCCN1CCc1ccc2cc(-c3ccc(C#N)cc3)ccc2c1,–
9.31,8.19,N#Cc1ccc(-c2ccc3cc(CCN4CCCC4)ccc3c2)cc1,–
9.66,8.71,C[C@@H]1CCCN1CCCOc1ccc(-c2ccc(C#N)cc2)cc1,–
9.62,8.61,C[C@@H]1CCCN1CCc1ccc2cc(-c3ccc(C#N)cc3)ccc2c1,half-life [3]: 6.5 h; bioavailability [4]: 55%; AUC(0-inf) [5]: 890 ng·h/mL; Kp [6]: 72; AUC(0-inf) [7]: 1640 ng·h/mL; Cmax [8]: 48 ng/mL; half-life [9]: 6.9 h; Vd [10]: 6 L/kg
7.56,6.63,CC(C)C1CCCN1CCc1ccc2cc(-c3ccc(C#N)cc3)ccc2c1 (stereo unspecified),–
6.56,6.33,CC(C)CC1CCCN1CCc1ccc2cc(-c3ccc(C#N)cc3)ccc2c1 (stereo unspecified),–
9.09,8.01,N#Cc1ccc(-c2ccc3cc(CCN4CCC[C@H]4CF)ccc3c2)cc1,–
–,–,C[C@@H]1CCCN1CCc1cc2cc(-c3ccc(C#N)cc3)ccc2o1,half-life [3]: 5.2 h; AUC(0-inf) [5]: 349 ng·h/mL; AUC(0-inf) [7]: 673 ng·h/mL; Cmax [8]: 29 ng/mL; half-life [9]: 5.3 h; Vd [10]: 12 L/kg
8.54,7.37,N#Cc1ccc(-c2ccc3cc(CCN4CCC[C@@H]4CO)ccc3c2)cc1,–
9.36,7.96,N#Cc1ccc(-c2ccc3cc(CCN4CCC[C@H]4CO)ccc3c2)cc1,–
7.70,7.00,CN(C)[C@@H]1CCN(CCc2ccc3cc(-c4ccc(C#N)cc4)ccc3c2)C1,–
8.81,7.51,N#Cc1ccc(-c2ccc3cc(CCN4CC[C@@H](O)C4)ccc3c2)cc1,–
8.96,7.55,CN(CCc1ccc2cc(-c3ccc(C#N)cc3)ccc2c1)C(C)(C)C,–
8.34,7.52,CCN(CCc1ccc2cc(-c3ccc(C#N)cc3)ccc2c1)C(C)C,–
9.74,8.91,CC1CCCN1CCc1ccc2cc(-c3ccc(C#N)cc3)ccc2c1 (stereo unspecified),–
8.68,7.59,CCCN(C)CCc1ccc2cc(-c3ccc(C#N)cc3)ccc2c1,–
